In series [1] the test system is Staphylococcus aureus. Put plainly: Antimicrobial activity against Staphylococcus aureus ATCC 29213 by broth dilution method. Format: functional. The method, boiled down:
(§1)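 Frozen (−70 °C) stocks grown at 35 °C on Columbia sheep-blood agar, suspended in physiological saline to OD595 0.1, diluted 100×; 2 µL inoculum into 50 µL cation-adjusted Mueller Hinton II broth in 96-well plates. Peptides dissolved in methanol (4 g/L), diluted in water, two-fold serial dilutions in broth (64–1 mg/L). Incubation at 35 °C, 24–48 h; MIC = lowest concentration inhibiting growth.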
On the technique in general: Broth dilution looks for growth in wells or tubes with falling amounts of substance.

For series [2], the system named is Staphylococcus aureus. Put plainly: Antimicrobial activity against methicillin-resistant Staphylococcus aureus N133 by broth dilution method. Format: functional. The method, boiled down:
as §1

The subject of series [3] is Staphylococcus aureus. Kind of series: Antimicrobial activity against community acquired methicillin-resistant Staphylococcus aureus isolate 1110301146 by broth dilution method. Format: functional. In a few lines:
as §1

The test system of series [4] is Staphylococcus epidermidis. Put plainly: Antimicrobial activity against Staphylococcus epidermidis ATCC 12228 by broth dilution method. Format: functional. In a few lines:
(§2)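 Stored at −70 °C, grown at 35 °C on Columbia sheep-blood agar, then suspended in physiological saline to OD 0.1 AU at 595 nm and diluted 100× in saline. 2 µL inoculum was added to 50 µL cation-adjusted Mueller Hinton II broth. Peptides in methanol (4 g/L stock) were diluted in water, then two-fold in broth (64–1 mg/L). Incubation was 35 °C for 24–48 h. MIC is the lowest concentration inhibiting growth.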

Series [5] concerns Staphylococcus aureus. Kind of series: Antimicrobial activity against methicillin-resistant Staphylococcus aureus ATCC 49775 by broth dilution method. Format: functional. The method, boiled down: as §1
The subject of series [6] is Bacillus cereus. Put plainly: Antimicrobial activity against Bacillus cereus ATCC 11778 by broth dilution method. Format: functional. In a few lines:
as §2

For series [7], the system named is Staphylococcus aureus. Put plainly: Antimicrobial activity against methicillin-resistant Staphylococcus aureus isolate 1110301981 by broth dilution method. Format: functional. In a few lines:
as §1

Series [8] has as its system Enterococcus faecalis. Kind of series: Antimicrobial activity against Enterococcus faecalis ATCC 29212 by broth dilution method. Format: functional. In a few lines: as §2
Series [9] can be described thus: Therapeutic index, concentration required to achieve 100% hemolysis in erythrocyte to MIC for Escherichia coli ATCC 25922. The settings on record: erythrocytes. In a few lines:
(§3)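 Therapeutic index was taken as the concentration for 100% haemolysis divided by MIC for the given strain.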

The subject of series [10] is Staphylococcus aureus. Put plainly: Antimicrobial activity against methicillin-resistant Staphylococcus aureus N229 by broth dilution method. Format: functional. In a few lines: as §1
Series [11] has as its system Staphylococcus aureus. Kind of series: Antimicrobial activity against methicillin-resistant Staphylococcus aureus ATCC 43300 by broth dilution method. Format: functional. The method, boiled down: as §1
Series [12] in a line: Therapeutic index, concentration required to achieve 100% hemolysis in erythrocyte to MIC for Staphylococcus aureus ATCC 29213. The settings on record: erythrocytes; read-out: Ratio. The method, boiled down:
as §3

Series [13] concerns Escherichia coli. Put plainly: Antimicrobial activity against Escherichia coli ATCC 25922 by broth dilution method. Format: functional. The method, boiled down:
as §2

Series [14] deals with Pseudomonas aeruginosa. Put plainly: Antimicrobial activity against Pseudomonas aeruginosa ATCC 27853 by broth dilution method. Format: functional. In a few lines:
as §2

Series [15] can be described thus: Toxicity in Erythrocyte assessed as concentration required to achieve 100% hemolysis after 4 hrs. Format: cell-based. The method, boiled down:
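Heparinized fresh blood was centrifuged (1000g, 10 min, 10 °C). Erythrocytes were washed three times in 0.85% saline and diluted to a 1/25 packed volume. Peptides were prepared as a 1.5 mM stock in 30% DMSO/0.5 mM saline and serially two-fold diluted in triplicate rows. 1% Triton-X served as the full-lysis control. Incubation was 37 °C for 4 h, then centrifugation; supernatant was read. Value is the concentration giving 100% lysis.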

Results on five compounds are retold here after ChEMBL document CHEMBL1287679, “Tuning hydrophobicity of highly cationic tetradecameric Gramicidin S analogues using adamantane amino acids” (Bioorg Med Chem, 2010).

The structures appear in SMILES notation. Converted amounts (≈) assume the structure as drawn. Where a SMILES comes first, the peptide text is derived from it. [ ]: non-standard residue; d: D form. Gly(1-adamantyl) = N[C@H](C(=O)O)C12CC3CC(CC(C3)C1)C2; Orn = NCCC[C@H](N)C(=O)O

For the compound `NCCC[C@@H]1NC(=O)[C@H](CC23CC4CC(CC(C4)C2)C3)NC(=O)[C@H](CCCN)NC(=O)[C@H](C23CC4CC(CC(C4)C2)C3)NC(=O)[C@H](CCCN)NC(=O)[C@@H]2CCCN2C(=O)[C@@H](Cc2ccccc2)NC(=O)[C@H](CCCN)NC(=O)[C@H](CC23CC4CC(CC(C4)C2)C3)NC(=O)[C@H](CCCN)NC(=O)[C@H](C23CC4CC(CC(C4)C2)C3)NC(=O)[C@H](CCCN)NC(=O)[C@@H]2CCCN2C(=O)[C@@H](Cc2ccccc2)NC1=O`, the minimum inhibitory concentration (MIC) in series [1] amounted to 64 µg/mL (≈ 32.5 µM); in series [2] it was 32 µg/mL (≈ 16.3 µM); in [3] it was 32 µg/mL (≈ 16.3 µM); in series [4] it was 32 µg/mL (≈ 16.3 µM); in series [5], 32 µg/mL (≈ 16.3 µM); in [6], 2 µg/mL (≈ 1.02 µM). Moreover, the MIC is 32 µg/mL (≈ 16.3 µM) in series [7]; 32 µg/mL (≈ 16.3 µM) in series [8]; 32 µg/mL (≈ 16.3 µM) in series [10]; 32 µg/mL (≈ 16.3 µM) in series [11]; 64 µg/mL (≈ 32.5 µM) in series [13]; 64 µg/mL (≈ 32.5 µM) in series [14]. Besides, the values for the selectivity ratio in [9] and in series [12] were 0.12 and 0.1, respectively. Besides, in series [15], the Activity came out at 7.8 µM.

In the case of `CC(C)C[C@@H]1NC(=O)[C@H](CCCCN)NC(=O)[C@H](C(C)C)NC(=O)[C@@H]2CCCN2C(=O)[C@@H](Cc2ccc(O)cc2)NC(=O)[C@H](CC(C)C)NC(=O)[C@H](CCCCN)NC(=O)[C@H](C(C)C)NC(=O)[C@H](CCCCN)NC(=O)[C@H](CC(C)C)NC(=O)[C@@H]2CCCN2C(=O)[C@@H](Cc2ccc(O)cc2)NC(=O)[C@H](C(C)C)NC(=O)[C@H](CCCCN)NC1=O` (cyclo(KLKV[dY]PLKVKL[dY]PV)), the Activity in series [15] was 3.9 µM.

Consider `CC(C)C[C@@H]1NC(=O)[C@H](CCCN)NC(=O)[C@H](C(C)C)NC(=O)[C@@H]2CCCN2C(=O)[C@@H](Cc2ccccc2)NC(=O)[C@H](CC(C)C)NC(=O)[C@H](CCCN)NC(=O)[C@H](C(C)C)NC(=O)[C@H](CCCN)NC(=O)[C@H](CC(C)C)NC(=O)[C@@H]2CCCN2C(=O)[C@@H](Cc2ccccc2)NC(=O)[C@H](C(C)C)NC(=O)[C@H](CCCN)NC1=O` (cyclo(L[Orn]V[Orn]L[dF]PV[Orn]L[Orn]V[dF]P)), for which the MIC in [1] turned out to be 16 µg/mL (≈ 10.1 µM); in series [4], 8 µg/mL (≈ 5.06 µM); in [6] it was 4 µg/mL (≈ 2.53 µM); in [8], 8 µg/mL (≈ 5.06 µM); in [13], 64 µg/mL (≈ 40.5 µM); in series [14], 32 µg/mL (≈ 20.2 µM). Moreover, the results for the selectivity ratio in series [9] and in series [12] were 0.1 and 0.2, respectively. Further, the Activity in [15] was 3.9 µM.

As for `CC(C)C[C@@H]1NC(=O)[C@H](CCCCN)NC(=O)[C@H](C(C)C)NC(=O)[C@@H]2CCCN2C(=O)[C@@H](Cc2ccc(O)cc2)NC(=O)[C@H](CC(C)C)NC(=O)[C@H](CCCCN)NC(=O)[C@H](C(C)C)NC(=O)[C@H](CCCCN)NC(=O)[C@H](CC(C)C)NC(=O)[C@@H]2CCCN2C(=O)[C@@H](Cc2ccc(O)cc2)NC(=O)[C@H](C(C)C)NC(=O)[C@H](CCCCN)NC1=O` (cyclo(VKLKV[dY]PLKVKL[dY]P)), the MIC in series [1] is > 64 µg/mL; in series [4], 64 µg/mL (≈ 38.3 µM); in series [6], 32 µg/mL (≈ 19.2 µM); in series [8], 32 µg/mL (≈ 19.2 µM); in [13], > 64 µg/mL; in series [14] it was > 64 µg/mL.

On to `NCCC[C@@H]1NC(=O)[C@H](C23CC4CC(CC(C4)C2)C3)NC(=O)[C@H](CCCN)NC(=O)[C@@H]2CCCN2C(=O)[C@@H](Cc2ccccc2)NC(=O)[C@H](CCCN)NC(=O)[C@H](C23CC4CC(CC(C4)C2)C3)NC(=O)[C@H](CCCN)NC(=O)[C@@H]2CCCN2C(=O)[C@@H](Cc2ccccc2)NC1=O` (cyclo([Orn][dF]P[Orn][Gly(1-adamantyl)][Orn][dF]P[Orn][Gly(1-adamantyl)])), for which the MIC in [1] was 8 µg/mL (≈ 6.03 µM); in series [2] it was 8 µg/mL (≈ 6.03 µM); in [3], 8 µg/mL (≈ 6.03 µM); in series [4], 4 µg/mL (≈ 3.01 µM); in series [6], 8 µg/mL (≈ 6.03 µM); in series [7], 8 µg/mL (≈ 6.03 µM). Besides, the MIC in [8] is 8 µg/mL (≈ 6.03 µM); in [10], 8 µg/mL (≈ 6.03 µM); in series [13], 16 µg/mL (≈ 12.1 µM); in series [14], 8 µg/mL (≈ 6.03 µM). In addition, the selectivity ratio in series [9] and in series [12] was 62.5 each time. The Activity in [15] turned out to be 500 µM.

Usually MIC stands for the least concentration at which growth counts as inhibited.
